{
  "source": "paper PMC7935786",
  "about": "(Cancer Science, 2021)",
  "key": {"[1]": {"test_system": "Japanese patients with relapsed or refractory B‐NHL", "experiment": "Phase I study: safety, adverse events and DLT", "format": "in vivo, human", "summary_of_the_method": "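Patients received 800 mg orally once in a 4-day cycle 0, then 800 mg BID in 28-day cycles; reduction to 600 then 400 mg BID permitted. AEs graded by CTCAE v4.03, with hematology, chemistry, urinalysis, vital signs, 12-lead ECG and LVEF by echo/MUGA. DLT assessed over cycles 0–1 in patients completing both with ≥75% cycle-1 compliance, or having DLT. Safety set: ≥1 dose.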"}, "[2]": {"test_system": "relapsed or refractory B‐cell lymphoma", "experiment": "Phase I study: antitumor activity, Lugano Classification", "format": "in vivo, human", "summary_of_the_method": "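Oral dosing: 800 mg single dose in 4-day cycle 0, then 800 mg BID in 28-day cycles. Response assessed by CT per Lugano Classification. Bone marrow aspiration or biopsy if screening was positive or unconfirmed, to confirm CR, or when clinically indicated. Best overall response summarized overall and by DLBCL or FL in patients receiving ≥1 dose. ORR given with two-sided Clopper-Pearson exact 95% CIs.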"}, "[3]": {"experiment": "Phase I study: plasma and urine pharmacokinetics", "format": "in vivo, human", "conditions": "for R ss: AUC(0-12h) on cycle 1 day 15/AUC(0-inf) on cycle 0 day 1; for t max: median (minimum, maximum)"}, "[4]": {"conditions": "cited from earlier work"}, "[5]": {"test_system": "refractory B‐NHL and advanced solid tumors", "conditions": "study outside of Japan; cited from earlier work"}, "CYP3A4": {"test_system": "CYP3A4", "conditions": "ref Unpublished data in Eisai, cited from earlier work"}, "[6]": {"conditions": "seven treated patients, investigator assessment"}},
  "note": "“Also recorded” adds a separate entry of the source.",
  "data": [
    {"smiles": "CCN(c1cc(-c2ccc(CN3CCOCC3)cc2)cc(C(=O)NCc2c(C)cc(C)[nH]c2=O)c1C)C1CCOCC1", "note": "[Tazemetostat]", "values": [
      {"measurement": "Grade 3 AE anemia", "setting": "[1]; n = 7", "value": 14.3, "unit": "%"},
      {"measurement": "Grade 3 AE fatigue", "setting": "[1]; n = 7", "value": 14.3, "unit": "%"},
      {"measurement": "Grade 3 AE hypophosphatemia", "setting": "[1]; n = 7", "value": 14.3, "unit": "%"},
      {"measurement": "Grade 3 AE increased γ‐glutamyltransferase", "setting": "[1]; n = 7", "value": 14.3, "unit": "%"},
      {"measurement": "Grade 3 AE leukopenia", "setting": "[1]; n = 7", "value": 14.3, "unit": "%"},
      {"measurement": "Grade 3 AE lymphopenia", "setting": "[1]; n = 7", "value": 14.3, "unit": "%"},
      {"measurement": "Grade 3 AE neutropenia", "setting": "[1]; n = 7", "value": 14.3, "unit": "%"},
      {"measurement": "Grade 3 AE squamous cell carcinoma of the tongue", "setting": "[1]; n = 7", "value": 14.3, "unit": "%"},
      {"measurement": "Grade 3 AE thrombocytopenia", "setting": "[1]; n = 7", "value": 28.6, "unit": "%"},
      {"measurement": "Grade 3 or higher AEs", "setting": "[1]; n = 7", "value": 57.1, "unit": "%"},
      {"measurement": "Grade 4 AE increased levels of blood triglycerides", "setting": "[1]; n = 7", "value": 14.3, "unit": "%"},
      {"measurement": "Grade 4 AE intestinal perforation", "setting": "[1]; n = 7", "value": 14.3, "unit": "%"},
      {"measurement": "TR‐AE dysgeusia", "setting": "[1]; n = 7", "value": 42.9, "unit": "%"},
      {"measurement": "TR‐AE thrombocytopenia", "setting": "[1]; n = 7", "value": 42.9, "unit": "%"},
      {"measurement": "grade 2 peripheral neuropathy, leading to drug dose reduction", "setting": "[1]; n = 7", "value": 14.3, "unit": "%"},
      {"measurement": "patients having at least one TR‐AE", "setting": "[1]; n = 7", "value": 85.7, "unit": "%"},
      {"measurement": "patients who died or had AEs resulting in death", "setting": "[1]; n = 7", "value": "None"},
      {"measurement": "patients who experienced at least one AE", "setting": "[1]; n = 7", "value": "seven"},
      {"measurement": "treatment‐related serious AEs", "setting": "[1]; n = 7", "value": "No treatment‐related serious AEs"},
      {"measurement": "Serious AEs", "setting": "[1]; n = 7, intestinal perforation and squamous cell carcinoma of the tongue", "value": 28.6, "unit": "%"},
      {"measurement": "treatment‐related serious AEs", "setting": "[1]; n = 7, listed as tazemetostat", "value": "both assessed as not related to study drug; also recorded: No treatment‐related SAEs"},
      {"measurement": "patients who received a reduction in the tazemetostat dose", "setting": "[1]; n = 7, section 3.2", "value": 14.3, "unit": "%"},
      {"measurement": "time to first dose reduction", "setting": "[1]; one patient", "value": 4.9, "unit": "months"},
      {"measurement": "responses in patients with DLBCL", "setting": "[2]; DLBCL", "value": "one of three"},
      {"measurement": "Best overall response: Complete response (CR)", "setting": "[2]; DLBCL (n = 3), 800 mg BID", "value": "1 (33.3) n (%)"},
      {"measurement": "Best overall response: Not evaluable", "setting": "[2]; DLBCL (n = 3), 800 mg BID", "value": "0 (0.0) n (%)"},
      {"measurement": "Best overall response: Partial response (PR)", "setting": "[2]; DLBCL (n = 3), 800 mg BID", "value": "0 (0.0) n (%)"},
      {"measurement": "Best overall response: Progressive disease", "setting": "[2]; DLBCL (n = 3), 800 mg BID", "value": "2 (66.7) n (%)"},
      {"measurement": "Best overall response: Stable disease", "setting": "[2]; DLBCL (n = 3), 800 mg BID", "value": "0 (0.0) n (%)"},
      {"measurement": "Objective response rate (CR + PR)", "setting": "[2]; DLBCL (n = 3), 800 mg BID", "value": "1 (33.3) n (%)"},
      {"measurement": "responses in patients with FL", "setting": "[2]; FL", "value": "three of four"},
      {"measurement": "Best overall response: Complete response (CR)", "setting": "[2]; FL (n = 4), 800 mg BID", "value": "0 (0.0) n (%)"},
      {"measurement": "Best overall response: Not evaluable", "setting": "[2]; FL (n = 4), 800 mg BID", "value": "0 (0.0) n (%)"},
      {"measurement": "Best overall response: Partial response (PR)", "setting": "[2]; FL (n = 4), 800 mg BID", "value": "3 (75.0) n (%)"},
      {"measurement": "Best overall response: Progressive disease", "setting": "[2]; FL (n = 4), 800 mg BID", "value": "0 (0.0) n (%)"},
      {"measurement": "Best overall response: Stable disease", "setting": "[2]; FL (n = 4), 800 mg BID", "value": "1 (25.0) n (%)"},
      {"measurement": "Objective response rate (CR + PR)", "setting": "[2]; FL (n = 4), 800 mg BID", "value": "3 (75.0) n (%)"},
      {"measurement": "Best overall response: Complete response (CR)", "setting": "[2]; Total (n = 7), 800 mg BID", "value": "1 (14.3) n (%)"},
      {"measurement": "Best overall response: Not evaluable", "setting": "[2]; Total (n = 7), 800 mg BID", "value": "0 (0.0) n (%)"},
      {"measurement": "Best overall response: Partial response (PR)", "setting": "[2]; Total (n = 7), 800 mg BID", "value": "3 (42.9) n (%)"},
      {"measurement": "Best overall response: Progressive disease", "setting": "[2]; Total (n = 7), 800 mg BID", "value": "2 (28.6) n (%)"},
      {"measurement": "Best overall response: Stable disease", "setting": "[2]; Total (n = 7), 800 mg BID", "value": "1 (14.3) n (%)"},
      {"measurement": "Objective response rate (CR + PR)", "setting": "[2]; Total (n = 7), 800 mg BID", "value": "4 (57.1) n (%)"},
      {"measurement": "ORR", "setting": "[2]; all patients (4/7), 800 mg BID", "value": 57.1, "unit": "%"},
      {"measurement": "patients who experienced a reduction of tumor burden", "setting": "[2]; n = 7", "value": 85.7, "unit": "%"},
      {"measurement": "maximum change in the sum of the product of the diameters from baseline in the target lesion", "setting": "[2]; one patient with FL with gain‐of‐function mutation in EZH2, partial response", "value": "−82.3", "unit": "%"},
      {"measurement": "CR as BOR", "setting": "[2]; [6]", "value": 14.3, "unit": "%"},
      {"measurement": "PR as BOR", "setting": "[2]; [6]", "value": 42.9, "unit": "%"},
      {"measurement": "progressive disease as BOR", "setting": "[2]; [6]", "value": 28.6, "unit": "%"},
      {"measurement": "stable disease as BOR", "setting": "[2]; [6]", "value": 14.3, "unit": "%"},
      {"measurement": "absorption after oral administration", "setting": "[3]; 800 mg oral", "value": "rapidly absorbed"},
      {"measurement": "R ss", "setting": "[3]; mean (SD)", "value": "0.849 (0.277)"},
      {"measurement": "R ss", "setting": "[3]; mean (SD), listed as tazemetostat", "value": 0.849},
      {"measurement": "mean urinary excretion of tazemetostat", "setting": "[3]; both after C0D1 and C1D15 dosing", "value": "less than 3%"},
      {"measurement": "Vd/F", "setting": "[3]; human, plasma, oral, 800 mg", "value": 1910, "unit": "L"},
      {"measurement": "AUC", "setting": "[3]; human, plasma, oral, 800 mg BID, AUC(0‐ t ), plasma, after multiple doses, Cycle 1 day 15, last sampling time point 12 h, mean (SD), N = 7", "value": 4490, "unit": "ng·h/mL"},
      {"measurement": "t max", "setting": "[3]; human, plasma, oral, 800 mg BID, t max, plasma, after multiple doses, Cycle 1 day 15, N = 7", "value": "~1", "unit": "h"},
      {"measurement": "AUC", "setting": "[3]; human, plasma, oral, 800 mg, AUC(0‐12 h), plasma, after single dose, Cycle 0 day 1, mean (SD), N = 7", "value": 4700, "unit": "ng·h/mL"},
      {"measurement": "AUC", "setting": "[3]; human, plasma, oral, 800 mg, AUC(0‐ t ), plasma, after single dose, Cycle 0 day 1, last sampling time point 72 h, mean (SD), N = 7", "value": 5990, "unit": "ng·h/mL"},
      {"measurement": "AUC", "setting": "[3]; human, plasma, oral, 800 mg, AUC(0‐inf), plasma, after single dose, Cycle 0 day 1, mean (SD), N = 7", "value": 6030, "unit": "ng·h/mL"},
      {"measurement": "t max", "setting": "[3]; human, plasma, oral, 800 mg, t max, plasma, after single dose, Cycle 0 day 1, N = 7", "value": "~2", "unit": "h"},
      {"measurement": "Cmax", "setting": "[3]; human, plasma, po, 800 mg", "value": 1150, "unit": "ng/mL"},
      {"measurement": "C ss,min", "setting": "[3]; plasma, after multiple doses 800 mg BID, Cycle 1 day 15, mean (SD), N = 7", "value": "95.1 (37.7) ng/mL"},
      {"measurement": "t max", "setting": "[3]; plasma, after multiple doses, Cycle 1 day 15, N = 7", "value": "1.05 (0.88, 2.03) h"},
      {"measurement": "t max", "setting": "[3]; plasma, after single dose, Cycle 0 day 1, N = 7", "value": "1.97 (0.95, 4.08) h"},
      {"measurement": "treatment‐related deaths", "setting": "[4]; 99 patients", "value": "no treatment‐related deaths"},
      {"measurement": "treatment‐related grade 3 or higher AE anemia", "setting": "[4]; all 99 patients", "value": 2, "unit": "%"},
      {"measurement": "treatment‐related grade 3 or higher AE neutropenia", "setting": "[4]; all 99 patients", "value": 3, "unit": "%"},
      {"measurement": "treatment‐related grade 3 or higher AE thrombocytopenia", "setting": "[4]; all 99 patients", "value": 3, "unit": "%"},
      {"measurement": "Treatment‐related SAEs", "setting": "[4]; four of 99 patients", "value": 4, "unit": "%"},
      {"measurement": "recommended dose", "setting": "[5]", "value": 800, "unit": "mg BID"},
      {"measurement": "effect on the activity of CYP3A4", "setting": "CYP3A4; in vitro", "value": "induce and inhibit"},
      {"measurement": "metabolizing enzyme", "setting": "CYP3A4", "value": "mainly metabolized by CYP3A4"}
    ]}
  ]
}
